ChEMBL document CHEMBL1145801, “Inhibition of Cdc25 phosphatases by indolyldihydroxyquinones” (J Med Chem, 2003)

Key:
[1] = target: M-phase inducer phosphatase 2 (Homo sapiens, UniProt P30305, E492Q); experiment: Inhibitory concentration of compound against mutant E478Q of Cell division cycle 25B was determined
Method in brief: (§1)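 Cdc25B catalytic-domain point mutants, a truncated form and wild type were assayed with 3-O-methylfluorescein phosphate as substrate, monitored at 477 nm under initial velocity conditions. Values are the mean of two separate determinations.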

[2] = target: M-phase inducer phosphatase 2 (Homo sapiens, UniProt P30305, E488Q); experiment: Inhibitory concentration of compound against mutant E474Q of Cell division cycle 25B was determined; method in brief: as §1
[3] = target: T1, M-phase inducer phosphatase 3 (Homo sapiens) (UniProt P30307); experiment: Percent inhibition of cell division cycle 25 degree C at 50 uM
T1 sequence (whole entry): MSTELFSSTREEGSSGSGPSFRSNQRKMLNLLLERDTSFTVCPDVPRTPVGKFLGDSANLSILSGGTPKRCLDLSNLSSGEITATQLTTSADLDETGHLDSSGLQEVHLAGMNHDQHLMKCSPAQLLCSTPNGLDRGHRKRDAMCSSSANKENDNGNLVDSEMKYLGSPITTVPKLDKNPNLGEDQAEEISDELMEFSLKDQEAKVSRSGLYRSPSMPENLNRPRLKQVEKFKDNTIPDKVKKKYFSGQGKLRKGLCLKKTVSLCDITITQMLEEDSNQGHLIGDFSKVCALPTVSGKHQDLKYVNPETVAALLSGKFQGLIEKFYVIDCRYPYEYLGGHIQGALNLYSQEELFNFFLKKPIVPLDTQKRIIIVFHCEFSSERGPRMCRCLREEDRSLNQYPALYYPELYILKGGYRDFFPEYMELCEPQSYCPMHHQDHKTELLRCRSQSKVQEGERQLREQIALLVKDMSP
Method in brief: (§2)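 Single-point screen at 50 μM inhibitor against Cdc25A, Cdc25B or Cdc25C with 50 μM 3-O-methylfluorescein phosphate, product followed at 477 nm in time-dependent assays. Activity was compared with a simultaneous no-inhibitor control, and selected compounds were run in duplicate (average error ±7%).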

[4] = target: T2, M-phase inducer phosphatase 2 (Homo sapiens, UniProt P30305); experiment: Inhibitory concentration of compound against mutant WT of Cell division cycle 25B was determined; method in brief: as §1
[5] = target: M-phase inducer phosphatase 2 (Homo sapiens, UniProt P30305, R496L); experiment: Inhibitory concentration of compound against mutant R482L of Cell division cycle 25B was determined; method in brief: as §1
[6] = target: M-phase inducer phosphatase 2 (Homo sapiens, UniProt P30305, F489A); experiment: Inhibitory concentration of compound against mutant F475A of Cell division cycle 25B was determined; method in brief: as §1
[7] = target: M-phase inducer phosphatase 2 (Homo sapiens, UniProt P30305, Y542F); experiment: Inhibitory concentration of compound against mutant Y528F of Cell division cycle 25B was determined; method in brief: as §1
[8] = target: T3, M-phase inducer phosphatase 1 (Homo sapiens, UniProt P30304); experiment: Eight point inhibitory concentration against Cell division cycle 25A was determined
T3 sequence (P30304 whole entry): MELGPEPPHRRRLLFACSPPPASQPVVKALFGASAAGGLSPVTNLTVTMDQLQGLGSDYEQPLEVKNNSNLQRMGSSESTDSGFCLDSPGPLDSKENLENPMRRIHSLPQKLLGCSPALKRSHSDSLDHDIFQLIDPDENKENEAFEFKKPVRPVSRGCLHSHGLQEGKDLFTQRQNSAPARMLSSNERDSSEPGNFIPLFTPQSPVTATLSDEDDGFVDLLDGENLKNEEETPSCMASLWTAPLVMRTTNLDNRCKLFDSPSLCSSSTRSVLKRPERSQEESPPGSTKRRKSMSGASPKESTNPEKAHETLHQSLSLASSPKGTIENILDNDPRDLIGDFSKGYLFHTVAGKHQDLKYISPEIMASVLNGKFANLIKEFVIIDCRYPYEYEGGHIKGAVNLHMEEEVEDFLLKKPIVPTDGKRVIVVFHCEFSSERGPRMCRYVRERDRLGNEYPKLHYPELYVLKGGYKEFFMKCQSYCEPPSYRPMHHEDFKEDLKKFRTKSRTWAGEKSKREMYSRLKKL
Method in brief: (§3)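 Phosphatase activity measured with 3-O-methylfluorescein phosphate at 50 μM (~5 × Km), product formation followed at 477 nm by UV-vis under initial velocity conditions (2–5% turnover) in time-dependent assays. Eight inhibitor concentrations were used, and IC50 was obtained by fitting to a dose–response equation.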

[9] = target: T4, M-phase inducer phosphatase 2 (Homo sapiens) (UniProt P30305); experiment: Percent inhibition of cell division cycle 25B at 50 uM; method in brief: as §2
T4 sequence (whole entry): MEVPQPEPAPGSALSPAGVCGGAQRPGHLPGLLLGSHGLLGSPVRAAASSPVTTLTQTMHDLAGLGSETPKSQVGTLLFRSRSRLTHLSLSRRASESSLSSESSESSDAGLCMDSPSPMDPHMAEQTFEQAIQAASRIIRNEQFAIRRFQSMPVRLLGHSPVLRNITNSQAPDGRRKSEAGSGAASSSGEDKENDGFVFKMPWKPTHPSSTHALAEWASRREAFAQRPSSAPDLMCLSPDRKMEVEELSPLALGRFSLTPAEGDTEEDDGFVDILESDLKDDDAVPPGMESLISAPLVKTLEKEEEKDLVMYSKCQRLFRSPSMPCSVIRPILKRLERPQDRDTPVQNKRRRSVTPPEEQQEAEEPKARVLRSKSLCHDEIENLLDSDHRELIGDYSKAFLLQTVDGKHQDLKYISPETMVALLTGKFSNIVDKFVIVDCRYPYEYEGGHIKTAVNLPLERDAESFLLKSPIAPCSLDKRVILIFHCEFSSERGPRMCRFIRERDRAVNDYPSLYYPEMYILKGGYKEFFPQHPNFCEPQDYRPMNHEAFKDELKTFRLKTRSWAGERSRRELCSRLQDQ

[10] = target: T5, M-phase inducer phosphatase 1 (Homo sapiens) (UniProt P30304); experiment: Percent inhibition of cell division cycle 25A at 50 uM; method in brief: as §2
T5 sequence (whole entry): T3 sequence (P30304 whole entry)

[11] = target: T6, M-phase inducer phosphatase 2 (Homo sapiens, UniProt P30305); experiment: Inhibitory constant of compound against Cell division cycle 25B was determined using mFP as a substrate
T6 sequence (P30305 whole entry): T4 sequence (whole entry)

[12] = target: T7, M-phase inducer phosphatase 3 (Homo sapiens, UniProt P30307); experiment: Eight point inhibitory concentration against Cell division cycle 25 degree C was determined; method in brief: as §3
T7 sequence (P30307 whole entry): T1 sequence (whole entry)

[13] = target: T6, M-phase inducer phosphatase 2; experiment: Inhibitory concentration of compound against Cell division cycle 25B was determined using CDK2-p-TpY/Cyclin A as a substrate
Method in brief: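 Cdc25B dephosphorylation of 300 nM Cdk2-pTpY/CycA protein substrate was run in time-dependent assays at eight inhibitor concentrations to give IC50. Reactions were quenched with TCA, and bovine serum albumin carrier (1 mg/mL) was added only after the quench so that it was absent during inhibitor exposure.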

[14] = target: T2, M-phase inducer phosphatase 2; experiment: Inhibitory concentration of compound against truncated mutant of Cell division cycle 25B was determined; method in brief: as §1
[15] = target: T6, M-phase inducer phosphatase 2; experiment: Eight point inhibitory concentration against Cell division cycle 25B was determined
Method in brief: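 Cdc25B activity read by UV-vis at 477 nm as product formed from 3-O-methylfluorescein phosphate (mFP) at 50 μM (~5 × Km), time-dependent, initial-velocity conditions (2–5% turnover); eight inhibitor concentrations, IC50 fitted to eq 1. Each reaction compared with a simultaneous no-inhibitor control; selected compounds run in duplicate.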

[16] = target: M-phase inducer phosphatase 2 (Homo sapiens, UniProt P30305, R558L); experiment: Inhibitory concentration of compound against mutant R544L of Cell division cycle 25B was determined; method in brief: as §1
[17] = target: M-phase inducer phosphatase 2 (Homo sapiens, UniProt P30305, R506L); experiment: Inhibitory concentration of compound against mutant R492L of Cell division cycle 25B was determined; method in brief: as §1
[18] = target: M-phase inducer phosphatase 2 (Homo sapiens, UniProt P30305, M545A); experiment: Inhibitory concentration of compound against mutant M531A of Cell division cycle 25B was determined; method in brief: as §1
[19] = Inhibitory constant of compound against Cdc25 phosphatase was determined

Chain of M-phase inducer phosphatase 2 (Homo sapiens, UniProt P30305, M545A) (P30305 whole entry M545A): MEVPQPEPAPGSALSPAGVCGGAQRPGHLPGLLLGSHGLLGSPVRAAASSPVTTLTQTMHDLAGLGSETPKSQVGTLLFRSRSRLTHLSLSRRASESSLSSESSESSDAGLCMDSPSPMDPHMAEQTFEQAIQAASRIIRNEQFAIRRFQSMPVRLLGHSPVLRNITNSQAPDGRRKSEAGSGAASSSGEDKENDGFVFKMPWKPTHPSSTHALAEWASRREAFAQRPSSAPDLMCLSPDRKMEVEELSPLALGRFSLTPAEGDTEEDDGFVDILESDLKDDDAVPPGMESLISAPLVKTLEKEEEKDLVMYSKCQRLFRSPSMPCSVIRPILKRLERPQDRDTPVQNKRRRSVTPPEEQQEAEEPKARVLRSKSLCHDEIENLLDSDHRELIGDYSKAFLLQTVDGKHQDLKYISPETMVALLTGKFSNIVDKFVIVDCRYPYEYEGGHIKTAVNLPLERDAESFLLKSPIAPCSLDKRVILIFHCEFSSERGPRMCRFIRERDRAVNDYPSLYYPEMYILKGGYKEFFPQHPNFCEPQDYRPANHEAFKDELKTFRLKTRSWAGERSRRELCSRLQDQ
Chain of M-phase inducer phosphatase 2 (Homo sapiens, UniProt P30305, E492Q) (P30305 whole entry E492Q, the tested form may be a part): as the sequence (P30305 whole entry M545A) above, with E492Q, A545M counted along it
Chain of M-phase inducer phosphatase 2 (Homo sapiens, UniProt P30305, R558L) (P30305 whole entry R558L): as the sequence (P30305 whole entry M545A) above, with A545M, R558L counted along it
Chain of M-phase inducer phosphatase 2 (Homo sapiens, UniProt P30305, R506L) (P30305 whole entry R506L): as the sequence (P30305 whole entry M545A) above, with R506L, A545M counted along it
Chain of M-phase inducer phosphatase 2 (Homo sapiens, UniProt P30305, E488Q) (P30305 whole entry E488Q): as the sequence (P30305 whole entry M545A) above, with E488Q, A545M counted along it
Chain of M-phase inducer phosphatase 2 (Homo sapiens, UniProt P30305, F489A) (P30305 whole entry F489A): as the sequence (P30305 whole entry M545A) above, with F489A, A545M counted along it
Chain of M-phase inducer phosphatase 2 (Homo sapiens, UniProt P30305, Y542F) (P30305 whole entry Y542F): as the sequence (P30305 whole entry M545A) above, with Y542F, A545M counted along it
Chain of M-phase inducer phosphatase 2 (Homo sapiens, UniProt P30305, R496L) (P30305 whole entry R496L): as the sequence (P30305 whole entry M545A) above, with R496L, A545M counted along it

An IC50 [1] of 6.5 µM, an IC50 [2] of over 50 µM and an inhibition [3] of 84% were found for `CC(C)=CCc1cccc2c(C3=C(O)C(O)=CC(=O)C3=O)c[nH]c12` in this work. The IC50 [4] was 6.4 µM, the IC50 [5] was 40 µM and the IC50 [6] was over 50 µM. It also gave an IC50 [7] of 15 µM, an IC50 [8] of 4.1 µM and an inhibition [9] of 99%. The inhibition [10] was 100%, the Ki [11] was 0.64 µM and the IC50 [12] was 15 µM. The IC50 [13] was 28.2 µM, the IC50 [14] was 33 µM and the IC50 [15] was 5.6 µM. It also gave an IC50 [16] of 12 µM, an IC50 [17] of 11 µM and an IC50 [18] of 6.5 µM.

A Ki [19] of 0.47 µM was found for `CC(C)=CCC/C(C)=C/CC/C(C)=C/Cc1c(Cl)cc(Cl)c2c(C3=C(O)C(O)=CC(=O)C3=O)c[nH]c12` in this work.
